Test results published in publication PMC10993133 (iScience, 2024).

Legend:
Type in all cases: cell-based, human
[1] = tested on: MCF7 cells; assay: DNA fragmentation assay; conditions: MCF7, 30 hrs exposure, agarose gel
Procedure, shortened: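 MCF7 cells were seeded at 1 × 10^6 per well and exposed 30 hrs. They were lysed at RT in 0.5% Triton X-100, 15 mM EDTA, 20 mM Tris HCl. DNA was extracted with phenol/chloroform/isoamyl alcohol (25:24:1), then treated 1 hr with RNase (0.1 mg/mL) and proteinase K (1 mg/mL). It was precipitated overnight at −20°C with sodium acetate/ethanol, run on 2% agarose and stained with ethidium bromide.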

[2] = tested on: MDAMB231 cells; assay: Mitochondrial membrane potential; conditions: MDAMB231, 1 µM, 30 hrs, JC-1, n=4
Procedure, shortened: (§1)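 MCF7 and MDAMB231 cells in DMEM with 10% FCS were treated 30 hrs with Dox or encapsulated test compound, then harvested. They were incubated with shaking in JC-1 (2.5 µg/mL) in PBS at 37°C for 30–35 min. Cells were washed three times for 5 min in cold PBS and resuspended. ΔΨM was taken as the 590/530 nm fluorescence ratio. Means ± S.E., n=4.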

[3] = tested on: MDAMB231 cells; assay: ROS generation; conditions: MDAMB231, 1 µM, 24 hrs, CM-H2DCFDA, n=4
Procedure, shortened: (§2)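 MCF7 or MDAMB231 cells were treated 24 hrs with Dox or encapsulated test compound. Cells were scraped, pelleted and washed twice in chilled PBS, then loaded with CM-H2DCFDA (5 µM) in PBS for 20 min in the dark at 37°C. After washing, cells were lysed in PBS with 1% Tween 20. DCF fluorescence was read at ex 480/em 530 nm. Means ± S.E., n=4, versus vehicle control.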

[4] = tested on: MCF7 cells; assay: Mitochondrial membrane potential; conditions: MCF7, 1 µM, 30 hrs, JC-1, n=4
Procedure, shortened: as §1

[5] = tested on: MCF7 cells; assay: ROS generation; conditions: MCF7, 1 µM, 24 hrs, CM-H2DCFDA, n=4
Procedure, shortened: as §2

**Q.** How did the “DNA damage (DNA laddering)” value [1] turn out when `COc1cccc2c1C(=O)c1c(O)c3c(c(O)c1C2=O)C[C@@](O)(C(=O)CO)C[C@@H]3O[C@H]1C[C@H](N)[C@H](O)[C@H](C)O1` [Dox, doxorubicin] was run?
**A.** resulted in DNA damage

**Q.** And the “mitochondrial membrane potential (ΔΨM)” value [2]?
**A.** loss of mitochondrial membrane potential

**Q.** And the “increase of intracellular ROS levels” value [3]?
**A.** comparable

**Q.** And the “mitochondrial membrane potential (ΔΨM)” value [4]?
**A.** loss of mitochondrial membrane potential

**Q.** What about the “increase of intracellular ROS levels” value [5] of the same compound?
**A.** comparable
